Measured values collected from several papers.
Compare with care: the assays were run in different laboratories.
Target: Serine/threonine-protein kinase ULK3 (ULK3, Homo sapiens, UniProt Q6PHR2)
Sequence (Q6PHR2 1-472, as in one of the studies): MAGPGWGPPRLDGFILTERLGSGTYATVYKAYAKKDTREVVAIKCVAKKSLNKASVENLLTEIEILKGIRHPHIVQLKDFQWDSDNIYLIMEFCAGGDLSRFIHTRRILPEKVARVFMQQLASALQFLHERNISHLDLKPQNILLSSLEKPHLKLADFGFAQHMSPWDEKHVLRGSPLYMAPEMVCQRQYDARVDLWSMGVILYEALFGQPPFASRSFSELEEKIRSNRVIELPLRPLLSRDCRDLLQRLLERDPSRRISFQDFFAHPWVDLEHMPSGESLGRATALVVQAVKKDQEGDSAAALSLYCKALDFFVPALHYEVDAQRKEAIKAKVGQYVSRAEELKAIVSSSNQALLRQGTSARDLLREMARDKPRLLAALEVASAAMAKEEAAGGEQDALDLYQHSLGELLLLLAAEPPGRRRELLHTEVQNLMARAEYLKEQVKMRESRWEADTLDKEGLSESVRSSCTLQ

Structure (SMILES) | assay | setting | measurement | result
Cc1ccc(NC(=O)c2ccnc(C(F)(F)F)c2)cc1-c1cc(OCCO)nc(N2CCOCC2)c1 | binding, competition with immobilised ligand | 1 µM | remaining binding | 85%
C=CC(=O)N1CCC([C@@H]2CCNc3c(C(N)=O)c(-c4ccc(Oc5ccccc5)cc4)nn32)CC1 | enzyme activity, inhibitor | 1 µM | inhibition | 11%
CCCCC(=O)Nc1ccc(-c2ccc3ncn(CCC)c(=O)c3c2)cn1 | binding, competition with immobilised ligand | 0.5 µM | remaining binding | 99%
C#Cc1cc(-c2cc(Nc3nc(N[C@@H](C)c4ccc(F)cn4)ncc3Cl)n[nH]2)ccc1C=O | enzyme activity, inhibitor | 0.2 µM | inhibition | 57.5%
COc1ccc2oc(-c3ccc4nc(N)oc4c3)c/c(=N\c3ccccc3NC(=O)CCN)c2c1 | binding | 1 µM | remaining binding | 96%
CN1CCN(C(=O)c2ccc(NC(=O)Nc3ccc(N(C)c4ccnc(Nc5ccc(CS(C)(=O)=O)cc5)n4)cc3)cc2)CC1 | binding, competition with immobilised ligand | 1 µM | remaining binding | 7.6%
C=CC(=O)N1CCC[C@@H](n2nc(-c3ccc(Oc4ccccc4)cc3)c3c(N)ncnc32)C1 | enzyme activity, inhibitor | 1 µM | inhibition | 29%
C1=C/COCc2cc(ccc2OCCN2CCCC2)Nc2nccc(n2)-c2cccc(c2)COC/1 | cell-free assay | 0.1 µM | remaining signal | 57%
